The results in this text go back to ChEMBL document CHEMBL3351976, “Flexible, polymer-supported synthesis of sphingosine derivatives provides ceramides with enhanced biological activity” (Bioorg Med Chem, 2014).

Molecules are shown by their SMILES.

The subject of the first assay is HepG2. Put plainly: Antiproliferative activity against human HepG2 cells after 24 hrs by Alamar blue assay. To be noted: Homo sapiens, HepG2, 24 h; read-out: IC50. It is filed as functional, cell-based. Summed up:
(§1)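 Cells seeded at 5000 per well and preincubated 24 h at 37 °C/5% CO₂, then exposed to compounds in DMSO (final DMSO 0.5%; DMSO-only controls) at 6.25–200 µM for a further 24 h at 37 °C. Alamar Blue added to 10% final, fluorescence read (ex 535/em 590 nm) after 4 h and 24 h further incubation. IC50 from triplicates.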
With `CCCCCCCCc1ccc(/C=C/C(=O)[C@H](CO)NC(C)=O)cc1`, the IC50 came out at 65 µM.
Still for that read-out and setting: the same measure for `CC(=O)N[C@@H](CO)C(=O)/C=C/c1ccccc1`: above 200 µM.
Still for that read-out and setting: the same measure for `CCCCCCCCCCCCC/C=C/C(=O)[C@H](CO)NC(C)=O`: 175 µM; for `CCCCCCCCc1ccc(/C=C/[C@@H](O)[C@H](CO)NC(C)=O)cc1`: 31 µM.
On the same count and under the same terms, next, `CCCCCCCCCCCCC/C=C/[C@@H](O)[C@H](CO)NC(C)=O`: 58 µM.
As for `CC(=O)N[C@@H](CO)C(=O)/C=C/c1ccc(-c2ccccc2)cc1`, the IC50 turned out to be 41 µM.

The same assay, now with this note: hepg2.
As to `CC(=O)N[C@@H](CO)[C@H](O)/C=C/c1ccccc1`, the IC50 result is “ND(Unstable)”.
For `CC(=O)N[C@@H](CO)[C@H](O)/C=C/c1ccc(-c2ccccc2)cc1`, the IC50 result was “ND(Unstable)”.

System in a further assay: not listed separately
Put plainly: Antiproliferative activity against rat PC12 cells after 24 hrs by Alamar blue assay. Type of assay: functional, cell-based, PC-12. To be noted: Rattus norvegicus, PC-12, 24 h; read-out: IC50. Summed up: as §1
(In general: Alamar Blue is a resazurin reagent that responds to reducing activity.)
In the case of `CCCCCCCCc1ccc(/C=C/C(=O)[C@H](CO)NC(C)=O)cc1`, the 50% inhibitory concentration (IC50) stood at 70 µM.
On the same count and under the same terms, the same measure for `CC(=O)N[C@@H](CO)C(=O)/C=C/c1ccccc1`: 42 µM; for `CCCCCCCCCCCCC/C=C/C(=O)[C@H](CO)NC(C)=O`: above 200 µM.
The same measure, in the same setting: the same measure for `CCCCCCCCc1ccc(/C=C/[C@@H](O)[C@H](CO)NC(C)=O)cc1`: 40 µM; for `CCCCCCCCCCCCC/C=C/[C@@H](O)[C@H](CO)NC(C)=O`: 98 µM; for `CC(=O)N[C@@H](CO)C(=O)/C=C/c1ccc(-c2ccccc2)cc1`: 59 µM.

Still in this assay, the particulars now being: pc-12.
Turning to `CC(=O)N[C@@H](CO)[C@H](O)/C=C/c1ccccc1`, the IC50 result is given as “ND(Unstable)”.
On the same count and under the same terms, the same measure for `CC(=O)N[C@@H](CO)[C@H](O)/C=C/c1ccc(-c2ccccc2)cc1`: “ND(Unstable)”.

System in the next assay: not listed separately
Nature of the assay: Antiproliferative activity against human HL60 cells after 24 hrs by Alamar blue assay. It is filed as functional, cell-based, HL-60. To be noted: Homo sapiens, HL-60, 24 h; read-out: IC50. In outline:
as §1
Regarding `CC(=O)N[C@@H](CO)C(=O)/C=C/c1ccccc1`, the IC50 was determined as 48 µM.
Still for that read-out and setting: the same measure for `CCCCCCCCCCCCC/C=C/C(=O)[C@H](CO)NC(C)=O`: 43 µM; for `CCCCCCCCc1ccc(/C=C/[C@@H](O)[C@H](CO)NC(C)=O)cc1`: 11 µM; for `CCCCCCCCCCCCC/C=C/[C@@H](O)[C@H](CO)NC(C)=O`: 26 µM.
Still for that read-out and setting: next, `CC(=O)N[C@@H](CO)C(=O)/C=C/c1ccc(-c2ccccc2)cc1`: 50 µM.

Still in this assay, the particulars now being: hl-60.
`CCCCCCCCc1ccc(/C=C/C(=O)[C@H](CO)NC(C)=O)cc1`: the IC50 result is listed as “ND(Unstable)”.
Take `CC(=O)N[C@@H](CO)[C@H](O)/C=C/c1ccccc1`: the IC50 result is listed as “ND(Unstable)”.
With `CC(=O)N[C@@H](CO)[C@H](O)/C=C/c1ccc(-c2ccccc2)cc1`, the IC50 result is reported as “ND(Unstable)”.

As usually defined, the IC50 is the concentration at which inhibition is half-maximal.
